In ChEMBL document CHEMBL1143331, “The synthesis and structure-activity relationship of substituted N-phenyl anthranilic acid analogs as amyloid aggregation inhibitors” (Bioorg Med Chem Lett, 2009):
Calls of active or inactive are those of the source. The calls are words filed in the database; no cut-off is given here.

How the values were obtained:
[1] = Inhibition of amyloid beta (1 to 40) aggregation by beta amyloid self seeding thioflavin T assay
In short: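 Compound was incubated with 30 μM Aβ(1-40) in 50 mM NaPi, 150 mM NaCl, 1 M urea, 0.02% w/v NaN3, pH 7.5. Thioflavin T at 5 µM was added after fibril formation, and fluorescence was read as β-sheet fibril content. IC50 came from eight concentrations by logit transformation of the titration curves. Values are the mean of two separate experiments.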

[2] = Inhibition of amyloid beta (1 to 40) aggregation by beta amyloid self seeding radioassay
In short: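 Aβ(1-40) at 30 μM unlabeled, plus a tracer amount of 125I-Aβ(1-40), incubated with compound in 50 mM NaPi, 150 mM NaCl, 1 M urea, 0.02% w/v NaN3, pH 7.5. Radiolabeled fibrils retained on a 0.2 µm filter were measured. Eight compound concentrations were tested, and IC50 was taken by logit transformation of the titration curves. Values are the average of two separate experiments.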

Mus musculus [3] = test: Reduction in senile plaque load in Tg2576 mouse overexpressing human betaAPP695SWE at 60 mg/kg/day, po administered with chow for 7 months; format: functional; set-up: scale not given: the % may be the effect or the level left
Mus musculus [4] = test: Reduction in senile plaque load in Tg2576 mouse overexpressing human betaAPP695SWE at 60 mg/kg/day, po administered with chow for 3 months; format: functional; set-up: scale not given: the % may be the effect or the level left
Mus musculus [5] = test: Reduction in mean senile plaque area in Tg2576 mouse overexpressing human betaAPP695SWE at 60 mg/kg/day, po administered with chow; format: functional; set-up: scale not given: the % may be the effect or the level left
Mus musculus [6] = test: Reduction in senile plaque load in Tg2576 mouse overexpressing human betaAPP695SWE at 200 mg/kg/day, po administered with chow for 7 months; format: functional; set-up: scale not given: the % may be the effect or the level left
[7] = Inhibition of amyloid beta (1 to 40) aggregation assessed as appearance of smaller fragmented amyloid beta species at 50 uM by atomic force microscopy study
Mus musculus [8] = test: Reduction in mean senile plaque area in Tg2576 mouse overexpressing human betaAPP695SWE at 200 mg/kg/day, po administered with chow; format: functional; set-up: scale not given: the % may be the effect or the level left

| Compound | IC50 [1] | IC50 [2] | also measured |
| --- | --- | --- | --- |
| O=C(O)c1ccccc1Nc1ccc(CCc2cc(Cl)cc(Cl)c2)cc1 | 15 µM | > 100 µM | – |
| O=C(O)c1cccnc1Nc1ccc(CCc2ccc(Cl)c(Cl)c2)cc1 | 2 µM | 7 µM | – |
| O=C(O)c1cc([N+](=O)[O-])ccc1Nc1ccc(CCc2ccc(F)c(F)c2)cc1 | 4 µM | 41 µM | – |
| O=C(O)c1ccccc1Nc1ccc(CCc2ccc(Cl)cc2Cl)cc1 | 51 µM | > 100 µM | – |
| O=C(O)c1cc([N+](=O)[O-])ccc1Nc1ccc(CCc2ccc(Cl)c(Cl)c2)cc1 | 0.5 µM | 43 µM | – |
| COc1ccc(CCc2ccc(Nc3ccccc3C(=O)O)cc2)cc1 | > 100 µM | > 100 µM | – |
| O=C(O)c1ccccc1Nc1ccc(CCc2ccccc2)cc1 | 10 µM | 60 µM | – |
| CCN(CC)c1ccc(Nc2ccc(CCc3ccc(Cl)c(Cl)c3)cc2)c(C(=O)O)c1 | 53 µM | > 100 µM | – |
| O=C(O)c1cccc(Nc2ccc(CCc3ccc(Cl)c(Cl)c3)cc2)c1 | 10 µM | > 100 µM | – |
| O=C(O)c1cc(Nc2ccc(CCc3ccc(Cl)c(Cl)c3)cc2)ccc1C(F)(F)F | 35 µM | > 100 µM | – |
| O=C(O)c1ccccc1Nc1ccc(CCCc2ccc(Cl)cc2)cc1 | 2 µM | 3 µM | – |
| O=C(O)c1cc([N+](=O)[O-])ccc1Nc1ccc(CCc2ccc(F)c(C(F)(F)F)c2)cc1 | 0.8 µM | 3 µM | – |
| COc1ccc(CCCc2ccc(Nc3cc(F)ccc3C(=O)O)cc2)cc1 | 9 µM | 14 µM | – |
| Cc1ccc(CCCc2ccc(Nc3ccccc3C(=O)O)cc2)cc1 | 1 µM | 9 µM | – |
| O=C(O)c1ccccc1Nc1ccc(CCCc2ccccc2)cc1 | 5 µM | 14 µM | – |
| Cc1ccc(CCc2ccc(Nc3ccc([N+](=O)[O-])cc3C(=O)O)cc2)cc1C | 2 µM | 12 µM | – |
| Cc1ccc(CCCc2ccc(Nc3ccc(F)cc3C(=O)O)cc2)cc1C | 1 µM | > 100 µM | – |
| O=C(O)c1cccnc1Nc1ccc(CCCc2ccc(Cl)c(Cl)c2)cc1 | 5 µM | 60 µM | – |
| O=C(O)c1ccccc1Nc1ccc(CCCc2cc(Cl)cc(Cl)c2)cc1 | 3 µM | 3 µM | – |
| O=C(O)c1ccccc1Nc1ccc(CCCc2ccccc2Cl)cc1 | 2 µM | 6 µM | – |
| COc1ccc(CCCc2ccc(Nc3ccc(F)cc3C(=O)O)cc2)cc1 | 10 µM | 14 µM | – |

| Compound | IC50 [1] | IC50 [2] | also measured |
| --- | --- | --- | --- |
| O=C(O)c1cc([N+](=O)[O-])ccc1Nc1ccc(CCCc2ccc(Cl)c(Cl)c2)cc1 | 1 µM | > 100 µM | – |
| Cc1ccc(CCc2ccc(Nc3ccccc3C(=O)O)cc2)cc1C | 10 µM | > 100 µM | – |
| Cc1ccc(CCCc2ccc(Nc3ncccc3C(=O)O)cc2)cc1C | 9 µM | 14 µM | – |
| Cc1ccc(CCCc2ccc(Nc3ccccc3C(=O)O)cc2)cc1C | 3 µM | 6 µM | – |
| O=C(O)c1cc([N+](=O)[O-])ccc1Nc1ccc(CCc2ccccc2)cc1 | 1.5 µM | 70 µM | – |
| O=C(O)c1cc([N+](=O)[O-])ccc1Nc1ccc(CCc2ccc(Cl)cc2)cc1 | 0.4 µM | 15 µM | – |
| O=C(O)c1ccccc1Nc1ccc(CCc2cccc(F)c2)cc1 | 70 µM | > 100 µM | – |
| CCN(CC)c1ccc(CCCc2ccc(Nc3ccccc3C(=O)O)cc2)cc1 | 1 µM | 3 µM | – |
| O=C(O)c1ccccc1Nc1ccc(CCc2ccc(F)c(F)c2)cc1 | 2 µM | > 100 µM | – |
| O=C(O)c1cc(F)ccc1Nc1ccc(CCCc2ccc(Cl)c(Cl)c2)cc1 | 1 µM | 86 µM | – |
| O=C(O)c1ccccc1Nc1ccc(CCN2CCC3CCCCC3C2)cc1 (stereo not given) | 1 µM | > 100 µM | – |
| Cc1ccc(CCCc2ccc(Nc3cc(F)ccc3C(=O)O)cc2)cc1C | 5.4 µM | 12 µM | – |
| O=C(O)c1ccc(C(F)(F)F)cc1Nc1ccc(CCc2ccc(Cl)c(Cl)c2)cc1 | 4 µM | 27 µM | – |
| O=C(O)c1cc([N+](=O)[O-])ccc1Nc1ccc(CCc2ccccc2Cl)cc1 | 0.5 µM | 3 µM | – |
| O=C(O)c1cccc(C(F)(F)F)c1Nc1ccc(CCc2ccc(Cl)c(Cl)c2)cc1 | 30 µM | > 100 µM | – |
| O=C(O)c1ccc(Nc2ccc(CCc3ccc(Cl)c(Cl)c3)cc2)cc1 | 10 µM | > 100 µM | – |
| O=C(O)c1cc([N+](=O)[O-])ccc1Nc1ccc(CCc2ccc(Cl)cc2Cl)cc1 | 4 µM | 17 µM | – |
| O=C(O)c1cc(Nc2ccc(CCc3ccc(Cl)c(Cl)c3)cc2)ccc1F | 3 µM | > 100 µM | – |
| O=C(O)c1ccccc1Nc1ccc(CCCc2ccc(F)c(C(F)(F)F)c2)cc1 | 3 µM | 5 µM | – |
| CCCCN(CCCC)c1ccc(CCc2ccc(Nc3ccc([N+](=O)[O-])cc3C(=O)O)cc2)cc1 | 1 µM | 15 µM | – |
| O=C(O)c1ccccc1Nc1ccc(CCCc2ccc(Cl)cc2Cl)cc1 | 2 µM | 2 µM | – |

| Compound | IC50 [1] | IC50 [2] | also measured |
| --- | --- | --- | --- |
| Cc1ccc(Nc2ccc(CCCc3ccc(C)c(C)c3)cc2)c(C(=O)O)c1 | 3 µM | 16 µM | – |
| O=C(O)c1ccccc1Nc1ccc(CCCc2ccc(Cl)c(Cl)c2)cc1 | 1 µM | 25 µM | Activity (Mus musculus [3]): 47%; Activity (Mus musculus [4]): 45%; Activity (Mus musculus [5]): 2.6% |
| Cc1ccc(Nc2ccc(CCCc3ccc(Cl)c(Cl)c3)cc2)c(C(=O)O)c1 | > 100 µM | > 100 µM | – |
| O=C(O)c1ccccc1Nc1ccc(CCc2ccc(Cl)cc2)cc1 | 3 µM | > 100 µM | – |
| O=C(O)c1c(Nc2ccc(CCc3ccc(Cl)c(Cl)c3)cc2)cccc1C(F)(F)F | 0.1 µM | 70 µM | – |
| Cc1ccc(CCc2ccc(Nc3ccccc3C(=O)O)cc2)cc1Cl | 1 µM | 88 µM | – |
| O=C(O)c1cc([N+](=O)[O-])ccc1Nc1ccc(CCc2ccc(Cl)c(C(F)(F)F)c2)cc1 | 1 µM | 16 µM | – |
| Cc1ccc(CCCc2ccc(Nc3ccc([N+](=O)[O-])cc3C(=O)O)cc2)cc1C | 6 µM | 14 µM | – |
| COC(=O)c1ccc(Nc2ccc(CCc3ccc(Cl)c(Cl)c3)cc2)cc1 | > 100 µM | > 100 µM | – |
| Cc1ccc(Nc2ccc(CCc3ccc(Cl)c(Cl)c3)cc2)c(C(=O)O)c1 | 2 µM | > 100 µM | – |
| O=C(O)c1ccccc1Nc1ccc(CCCc2cccc(Cl)c2)cc1 | 3 µM | 4 µM | – |
| O=C(O)c1ccccc1Nc1ccc(CCc2ccccc2Cl)cc1 | 5 µM | > 100 µM | – |
| O=C(O)c1ccccc1Nc1ccc(CCCc2ccc(F)c(F)c2)cc1 | 5 µM | 8 µM | – |
| O=C(O)c1ccccc1Nc1ccc(CCCc2cccc(Br)c2)cc1 | 3 µM | 2 µM | – |
| O=C(O)c1ccccc1Nc1ccc(CCc2ccc(Cl)c(Cl)c2)cc1 | 2 µM | > 100 µM | Activity (Mus musculus [6]): 44%; Activity [7]: Active; Activity (Mus musculus [8]): 2.1% |
| O=C(O)c1cc([N+](=O)[O-])ccc1Nc1ccc(CCc2cccc(Cl)c2)cc1 | 0.3 µM | 33 µM | – |
| O=C(O)c1cc([N+](=O)[O-])ccc1Nc1ccc(CCN2CCC3CCCCC3C2)cc1 (stereo not given) | 1 µM | 5 µM | – |
| COc1ccc(CCCc2ccc(Nc3ccccc3C(=O)O)cc2)cc1 | 17 µM | 30 µM | – |
| O=C(O)c1ccccc1Nc1ccc(CCc2cccc(Cl)c2)cc1 | 19 µM | > 100 µM | – |
| O=C(O)c1ccccc1Nc1ccc(CCc2ccc(F)c(C(F)(F)F)c2)cc1 | 2 µM | > 100 µM | – |
